# According to ChEMBL document CHEMBL4321840, “Start Selective and Rigidify: The Discovery Path toward a Next Generation of EGFR Tyrosine Kinase Inhibitors” (J Med Chem, 2019):
# Biological target: Epidermal growth factor receptor (Homo sapiens, UniProt P00533)
# Experiment: Inhibition of human recombinant GST-tagged wild type EGFR expressed in baculovirus expression system assessed as decrease in phosphorylation of ULight-poly-GT using ULight-poly-GT as substrate incubated for 90 mins in presence of ATP by TR-FRET LANCE assay
# Conditions: not given
# Sequence of Epidermal growth factor receptor (Homo sapiens, UniProt P00533) (P00533 whole entry): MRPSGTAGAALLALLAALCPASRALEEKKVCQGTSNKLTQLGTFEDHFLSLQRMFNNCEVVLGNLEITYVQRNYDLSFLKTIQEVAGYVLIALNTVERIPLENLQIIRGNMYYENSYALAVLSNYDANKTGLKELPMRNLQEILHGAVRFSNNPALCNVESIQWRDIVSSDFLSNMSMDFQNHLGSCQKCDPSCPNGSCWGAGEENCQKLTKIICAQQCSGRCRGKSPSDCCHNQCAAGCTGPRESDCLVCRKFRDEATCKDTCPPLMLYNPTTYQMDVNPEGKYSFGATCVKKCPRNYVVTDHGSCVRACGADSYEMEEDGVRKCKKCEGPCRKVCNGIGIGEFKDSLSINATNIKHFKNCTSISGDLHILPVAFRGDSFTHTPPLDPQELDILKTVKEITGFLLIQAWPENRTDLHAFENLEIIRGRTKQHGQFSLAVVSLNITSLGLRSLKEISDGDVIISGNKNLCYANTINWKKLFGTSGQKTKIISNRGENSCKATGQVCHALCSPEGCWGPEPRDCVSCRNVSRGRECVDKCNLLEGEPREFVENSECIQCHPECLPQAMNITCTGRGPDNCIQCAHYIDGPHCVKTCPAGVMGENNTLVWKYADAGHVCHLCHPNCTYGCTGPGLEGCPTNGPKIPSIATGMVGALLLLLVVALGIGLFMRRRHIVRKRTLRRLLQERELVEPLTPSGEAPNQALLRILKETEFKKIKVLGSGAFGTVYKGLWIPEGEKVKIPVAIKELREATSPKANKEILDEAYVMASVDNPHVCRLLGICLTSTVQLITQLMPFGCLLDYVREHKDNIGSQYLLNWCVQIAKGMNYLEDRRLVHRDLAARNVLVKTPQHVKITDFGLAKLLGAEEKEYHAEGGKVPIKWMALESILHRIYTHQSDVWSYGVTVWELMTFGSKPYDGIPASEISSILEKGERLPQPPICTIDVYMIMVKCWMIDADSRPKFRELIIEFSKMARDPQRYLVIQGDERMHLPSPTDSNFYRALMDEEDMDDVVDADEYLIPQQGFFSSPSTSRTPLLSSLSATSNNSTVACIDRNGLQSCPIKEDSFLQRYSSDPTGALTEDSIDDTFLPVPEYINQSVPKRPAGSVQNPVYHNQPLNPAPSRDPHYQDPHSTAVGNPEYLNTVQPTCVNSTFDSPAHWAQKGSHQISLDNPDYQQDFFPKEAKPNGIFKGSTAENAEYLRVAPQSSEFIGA
row,SMILES,IC50
1,CC(C)(O)Cn1/c(=N/C(=O)c2ccnc(-c3ccccc3)c2)[nH]c2ccccc21,> 100000 nM
2,CC(C)(O)Cn1/c(=N/C(=O)c2cc(F)cc(-c3cccnc3)c2)[nH]c2ccccc21,> 100000 nM
3,CC(C)(O)Cn1/c(=N/C(=O)c2cccc(-c3cccnc3)c2)[nH]c2ccccc21,> 100000 nM
4,Cn1cc(-c2cc(C(=O)/N=c3\[nH]c4ccccc4n3CC(C)(C)O)ccn2)cn1,> 100000 nM

# Biological target: Epidermal growth factor receptor (Homo sapiens, UniProt P00533, C797S/L858R/T790M)
# Experiment: Inhibition of GST-fusion tagged EGFR L858R/T790M/C797S triple mutant (unknown origin) (696 to 1022 residues) expressed in insect cells assessed as decrease in phosphorylation of ULight-poly-GT using poly-GT as substrate in presence of ATP
# Conditions: not given
# Sequence of Epidermal growth factor receptor (Homo sapiens, UniProt P00533, C797S/L858R/T790M) (P00533 25-1210 T790M/C797S/L858R limits assumed): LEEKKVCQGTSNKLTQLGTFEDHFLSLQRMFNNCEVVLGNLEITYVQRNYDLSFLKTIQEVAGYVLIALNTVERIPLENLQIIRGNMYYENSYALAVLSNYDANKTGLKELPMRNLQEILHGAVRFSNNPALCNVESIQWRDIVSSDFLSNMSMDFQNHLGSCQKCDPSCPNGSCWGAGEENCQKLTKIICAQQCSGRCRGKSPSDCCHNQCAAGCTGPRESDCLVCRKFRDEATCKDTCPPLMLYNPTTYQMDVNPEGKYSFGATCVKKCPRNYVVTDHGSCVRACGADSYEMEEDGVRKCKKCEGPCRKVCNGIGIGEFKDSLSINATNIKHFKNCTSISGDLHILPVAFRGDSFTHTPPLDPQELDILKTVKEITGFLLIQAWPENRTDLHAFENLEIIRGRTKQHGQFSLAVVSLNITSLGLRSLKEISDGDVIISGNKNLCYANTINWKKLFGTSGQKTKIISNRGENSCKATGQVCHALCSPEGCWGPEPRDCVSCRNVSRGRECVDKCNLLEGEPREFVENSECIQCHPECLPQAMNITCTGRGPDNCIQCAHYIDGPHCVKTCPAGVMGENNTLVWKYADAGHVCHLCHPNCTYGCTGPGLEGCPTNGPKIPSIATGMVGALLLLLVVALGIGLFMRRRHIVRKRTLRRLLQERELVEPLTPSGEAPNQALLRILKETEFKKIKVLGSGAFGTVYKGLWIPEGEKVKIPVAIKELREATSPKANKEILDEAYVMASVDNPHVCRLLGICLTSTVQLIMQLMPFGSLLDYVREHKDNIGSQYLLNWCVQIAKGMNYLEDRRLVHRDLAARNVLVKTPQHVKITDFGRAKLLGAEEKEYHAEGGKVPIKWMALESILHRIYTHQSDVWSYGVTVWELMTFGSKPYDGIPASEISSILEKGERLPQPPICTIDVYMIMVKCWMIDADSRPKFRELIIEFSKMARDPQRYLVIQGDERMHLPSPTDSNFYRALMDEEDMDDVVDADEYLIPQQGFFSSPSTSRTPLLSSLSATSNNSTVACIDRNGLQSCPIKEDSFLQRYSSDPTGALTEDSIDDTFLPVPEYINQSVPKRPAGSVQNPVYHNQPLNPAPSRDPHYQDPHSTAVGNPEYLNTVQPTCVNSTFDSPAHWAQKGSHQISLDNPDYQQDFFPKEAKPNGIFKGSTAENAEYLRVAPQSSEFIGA
row,SMILES,IC50
1,CC(C)(O)Cn1/c(=N/C(=O)c2cc(F)cc(-c3cccnc3)c2)[nH]c2ccccc21,2100 nM
2,CC(C)(O)Cn1/c(=N/C(=O)c2cccc(-c3cccnc3)c2)[nH]c2ccccc21,2700 nM
3,Cn1cc(-c2cc(C(=O)/N=c3\[nH]c4ccccc4n3CC(C)(C)O)ccn2)cn1,519 nM

# Biological target: T1, Epidermal growth factor receptor (Homo sapiens, UniProt P00533, C797S/EX19DEL/T790M)
# Experiment: Inhibition of GST-fusion tagged EGFR del19/T790M/C797S triple mutant (unknown origin) (696 to 1022 residues) expressed in insect cells assessed as decrease in phosphorylation of ULight-poly-GT using poly-GT as substrate in presence of ATP
# Conditions: not given
# T1 sequence (P00533 whole entry, looked up, stated change not applied, the tested form may be a part): as the sequence (P00533 whole entry) above
row,SMILES,IC50
1,CC(C)(O)Cn1/c(=N/C(=O)c2ccnc(-c3ccccc3)c2)[nH]c2ccccc21,35 nM
2,CC(C)(O)Cn1/c(=N/C(=O)c2cc(F)cc(-c3cccnc3)c2)[nH]c2ccccc21,250 nM
3,CC(C)(O)Cn1/c(=N/C(=O)c2cccc(-c3cccnc3)c2)[nH]c2ccccc21,173 nM
4,Cn1cc(-c2cc(C(=O)/N=c3\[nH]c4ccccc4n3CC(C)(C)O)ccn2)cn1,72 nM
5,COc1ccncc1-c1cc(C(=O)/N=c2\[nH]c3ccccc3n2CC(C)(C)O)ccn1,≤ 3 nM

# Test system: BaF3
# Experiment: Cytotoxicity against mouse BAF3 cells incubated for 72 hrs by Celltiter-Glo luminescent cell viability assay
# Assay type: cell-based
# Conditions: BaF3, 72 h
# Method in brief: (§1)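 Mutant lines were made IL-3-independent; wt line grown on EGF without IL-3. EGFR-independent control cells carried GFP-only vector and were kept in IL-3. Seeded at 5x10³/100 µl, treated 72 h at 37 °C, viability read by CellTiter-Glo luminescence. Technical and biological triplicates. Geometric mean of ≥3 independent runs.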
row,SMILES,IC50
1,CC(C)(O)Cn1/c(=N/C(=O)c2ccnc(-c3ccccc3)c2)[nH]c2ccccc21,> 25000 nM
2,Cn1cc(-c2cc(C(=O)/N=c3\[nH]c4ccccc4n3CC(C)(C)O)ccn2)cn1,8900 nM
3,COc1ccncc1-c1cc(C(=O)/N=c2\[nH]c3ccccc3n2CC(C)(C)O)ccn1,990 nM

# Biological target: T1, Epidermal growth factor receptor
# Experiment: Inhibition of phosphorylated EGFR del19/T790M/C797S triple mutant (unknown origin) expressed in mouse BaF3 cells incubated for 4 hrs by Alphascreen assay
# Assay type: cell-based
# Conditions: not given
row,SMILES,IC50
1,CC(C)(O)Cn1/c(=N/C(=O)c2ccnc(-c3ccccc3)c2)[nH]c2ccccc21,22 nM
2,CC(C)(O)Cn1/c(=N/C(=O)c2cc(F)cc(-c3cccnc3)c2)[nH]c2ccccc21,790 nM
3,CC(C)(O)Cn1/c(=N/C(=O)c2cccc(-c3cccnc3)c2)[nH]c2ccccc21,1400 nM
4,Cn1cc(-c2cc(C(=O)/N=c3\[nH]c4ccccc4n3CC(C)(C)O)ccn2)cn1,43 nM
5,COc1ccncc1-c1cc(C(=O)/N=c2\[nH]c3ccccc3n2CC(C)(C)O)ccn1,1 nM

# Organism: Homo sapiens
# Experiment: Selectivity ratio of IC50 for inhibition of human recombinant GST-tagged wild type EGFR expressed in baculovirus expression system to IC50 for inhibition of GST-fusion tagged EGFR del19/T790M/C797S triple mutant (unknown origin) (696 to 1022 residues) expressed in insect cells
# Conditions: not given
# Method in brief: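 TR-FRET kinase assays on ULight-poly-GT substrate (200 nM) with ATP 100 µM, final enzyme 1.5 nM (wt) or 15 nM (del746-750/T790M/C797S). Buffer was HEPES pH 7.3, MgCl2, EGTA, Tween 20, DTT. Reaction ran 90 min at room temperature and was stopped with EDTA plus Eu-anti-pTyr antibody, read after 60 min. Top concentration 100 µM with eleven fivefold dilutions in duplicate. IC50 from a 4-parameter logistic fit; ratio is wt IC50 over mutant IC50.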
row,SMILES,Ratio IC50
1,CC(C)(O)Cn1/c(=N/C(=O)c2cc(F)cc(-c3cccnc3)c2)[nH]c2ccccc21,> 400

# Test system: not listed separately
# Experiment: Inhibition of EGFR del19/T790M/C797S triple mutant in mouse BAF3 cells assessed as reduction in cell proliferation incubated for 72 hrs by Celltiter-Glo luminescent cell viability assay
# Assay type: cell-based
# Conditions: BaF3, 72 h
# Method in brief: as §1, with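 “Murine Ba/F3 cells retrovirally transduced with GFP plus EGFR wt, del19 or del19/T790M/C797S, then puromycin-selected. Mutant” for “Mutant”, “runs. Selectivity ratio = wt IC50 / del19/T790M/C797S IC50.” for “runs.”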
row,SMILES,IC50
1,CC(C)(O)Cn1/c(=N/C(=O)c2ccnc(-c3ccccc3)c2)[nH]c2ccccc21,150 nM
2,CC(C)(O)Cn1/c(=N/C(=O)c2ccnc(-c3cccnc3)c2)[nH]c2ccccc21,270 nM
3,Cn1cc(-c2cc(C(=O)/N=c3\[nH]c4ccccc4n3CC(C)(C)O)ccn2)cn1,333 nM
4,COc1ccncc1-c1cc(C(=O)/N=c2\[nH]c3ccccc3n2CC(C)(C)O)ccn1,51 nM
